Measured values taken from ChEMBL document CHEMBL4043283, “Discovery and Preclinical Development of IIIM-290, an Orally Active Potent Cyclin-Dependent Kinase Inhibitor” (J Med Chem, 2018).

Legend:
Mus musculus = assay: Toxicity in CD1 nude mouse xenografted with human HCT116 cells assessed as change in body weight at 25 to 50 mg/kg, po qd administered on day 10 to 25 post tumor inoculation; assay type: organism-based; conditions: in vivo
[1] = Half life in rat liver S9 fraction preincubated for 5 mins followed by NADPH addition measured after 30 mins by LC-MS/MS analysis; assay type: ADME, tissue-based
How it was run: (§1)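 Parent loss followed over time to give half-life, with NADPH as cofactor for microsomal phase I metabolism.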

Salmonella typhimurium [2] = assay: Mutagenicity in Salmonella typhimurium TA100 at 50 ug/plate in absence of liver S9 fraction by Ames test; assay type: toxicity; conditions: salmonella enterica subsp. enterica serovar typhimurium
[3] = AUC in BALB/c mouse at 3 mg/kg, po by LC-MS/MS analysis; assay type: ADME, organism-based; conditions: in vivo
[4] = target: Receptor tyrosine-protein kinase erbB-3 (Homo sapiens) (UniProt P21860); assay: Inhibition of partial length wild type human ERBB3 expressed in mammalian expression system at 0.5 uM by KINOMEscan method relative to control
How it was run: (§2)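 Competition binding screen (KINOMEscan) at 0.5 μM; primary binding read out as % of control, lower values indicating stronger interaction.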

[5] = Ionization constant, pKa of compound by UV spectrophotometric analysis; assay type: physicochemical
CDK6/cyclin D3 = CDK6/cyclin D3 (Homo sapiens, UniProt Q00534); assay: Inhibition of CDK6/cyclin D3 (unknown origin) after 30 mins in presence of [33P]-gamma-ATP by filter binding assay; assay type: protein-complex assay
Chain of CDK6/cyclin D3 (P30281 whole entry): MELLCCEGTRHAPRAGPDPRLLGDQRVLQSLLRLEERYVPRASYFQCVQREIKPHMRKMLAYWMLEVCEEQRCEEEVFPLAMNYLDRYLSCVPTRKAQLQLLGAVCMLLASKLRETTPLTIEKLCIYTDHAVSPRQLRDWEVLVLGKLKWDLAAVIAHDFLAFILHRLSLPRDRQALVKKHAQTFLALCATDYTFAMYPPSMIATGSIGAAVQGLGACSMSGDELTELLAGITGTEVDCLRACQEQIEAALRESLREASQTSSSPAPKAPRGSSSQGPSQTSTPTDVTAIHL
Chain of CDK6/cyclin D3 (Q00534 whole entry): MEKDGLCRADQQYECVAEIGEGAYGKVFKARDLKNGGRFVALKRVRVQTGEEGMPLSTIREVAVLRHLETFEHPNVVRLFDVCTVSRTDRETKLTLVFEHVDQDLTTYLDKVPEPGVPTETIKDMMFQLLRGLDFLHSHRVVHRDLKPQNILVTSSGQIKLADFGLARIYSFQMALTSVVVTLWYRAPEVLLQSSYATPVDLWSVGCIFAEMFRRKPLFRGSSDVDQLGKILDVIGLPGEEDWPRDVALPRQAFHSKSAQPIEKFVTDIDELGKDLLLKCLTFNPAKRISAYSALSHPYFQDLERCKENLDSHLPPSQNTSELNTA

[6] = Half life in mouse liver S9 fraction preincubated for 5 mins followed by NADPH addition measured after 30 mins by LC-MS/MS analysis; assay type: ADME, tissue-based; how it was run: as §1
COLO 205 = assay: Growth inhibition of human COLO205 cells after 48 hrs by MTT assay; assay type: functional; conditions: COLO 205, 48 h
How it was run: (§3)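 Cancer cell lines sourced from the National Cancer Institute (USA). Cells kept in appropriate growth medium at 37 °C, 95% humidity, 5% CO2. Antiproliferation read by tetrazolium (MTT) assay. GI50 values were determined only for compounds selected after an initial single-concentration screen.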

Kidney = assay: Drug uptake in Sprague-Dawley rat kidney at 30 mg/kg, po after 8 hrs; assay type: ADME, organism-based; conditions: in vivo
[7] = Intrinsic clearance in monkey liver S9 fraction assessed per mg of protein preincubated for 5 mins followed by NADPH addition measured after 30 mins by LC-MS/MS analysis; assay type: ADME, tissue-based, Macaca mulatta; conditions: rhesus monkey, s9, 0.5 h
Liver = assay: Intrinsic clearance in mouse liver S9 fraction assessed per mg of protein preincubated for 5 mins followed by NADPH addition measured after 30 mins by LC-MS/MS analysis; assay type: ADME, tissue-based; conditions: s9, 0.5 h
[8] = Half life in Sprague-Dawley rat at 3 mg/kg, po by LC-MS/MS analysis; assay type: ADME, organism-based; conditions: in vivo
CYP3A4 = CYP3A4 (Homo sapiens, UniProt P08684); assay: Inhibition of human CYP3A4 at 2 uM using fluorogenic substrate after 5 mins by fluorometric method relative to control; assay type: ADME; conditions: probe fluorogenic substrate
Chain of CYP3A4 (P08684 whole entry): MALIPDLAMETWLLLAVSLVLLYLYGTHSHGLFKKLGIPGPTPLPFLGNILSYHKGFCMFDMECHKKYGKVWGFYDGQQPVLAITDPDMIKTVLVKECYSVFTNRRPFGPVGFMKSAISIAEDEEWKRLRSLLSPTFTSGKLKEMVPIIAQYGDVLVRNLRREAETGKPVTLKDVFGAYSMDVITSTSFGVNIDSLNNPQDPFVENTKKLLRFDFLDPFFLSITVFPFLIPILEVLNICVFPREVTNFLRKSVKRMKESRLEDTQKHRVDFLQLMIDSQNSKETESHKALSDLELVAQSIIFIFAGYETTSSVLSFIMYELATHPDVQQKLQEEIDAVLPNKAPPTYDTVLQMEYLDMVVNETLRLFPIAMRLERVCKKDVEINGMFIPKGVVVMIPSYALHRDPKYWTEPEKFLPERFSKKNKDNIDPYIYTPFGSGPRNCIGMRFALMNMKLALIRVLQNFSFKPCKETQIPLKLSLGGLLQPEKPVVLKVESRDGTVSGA

CDK9/Cyclin K = CDK9/Cyclin K (Homo sapiens, UniProt P50750); assay: Inhibition of CDK9/cyclin K (unknown origin) after 30 mins in presence of [33P]-gamma-ATP by filter binding assay; assay type: protein-complex assay
Chain of CDK9/Cyclin K (P50750 whole entry): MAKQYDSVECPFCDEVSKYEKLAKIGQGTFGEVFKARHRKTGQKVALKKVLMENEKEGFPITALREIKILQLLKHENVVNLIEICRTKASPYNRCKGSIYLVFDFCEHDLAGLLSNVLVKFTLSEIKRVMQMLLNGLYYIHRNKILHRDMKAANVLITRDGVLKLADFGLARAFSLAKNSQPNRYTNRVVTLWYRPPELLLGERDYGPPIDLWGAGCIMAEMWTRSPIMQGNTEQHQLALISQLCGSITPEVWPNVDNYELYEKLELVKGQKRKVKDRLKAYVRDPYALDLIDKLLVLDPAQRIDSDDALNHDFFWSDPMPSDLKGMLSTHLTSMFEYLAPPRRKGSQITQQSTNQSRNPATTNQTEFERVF
Chain of CDK9/Cyclin K (O75909 whole entry, further chain): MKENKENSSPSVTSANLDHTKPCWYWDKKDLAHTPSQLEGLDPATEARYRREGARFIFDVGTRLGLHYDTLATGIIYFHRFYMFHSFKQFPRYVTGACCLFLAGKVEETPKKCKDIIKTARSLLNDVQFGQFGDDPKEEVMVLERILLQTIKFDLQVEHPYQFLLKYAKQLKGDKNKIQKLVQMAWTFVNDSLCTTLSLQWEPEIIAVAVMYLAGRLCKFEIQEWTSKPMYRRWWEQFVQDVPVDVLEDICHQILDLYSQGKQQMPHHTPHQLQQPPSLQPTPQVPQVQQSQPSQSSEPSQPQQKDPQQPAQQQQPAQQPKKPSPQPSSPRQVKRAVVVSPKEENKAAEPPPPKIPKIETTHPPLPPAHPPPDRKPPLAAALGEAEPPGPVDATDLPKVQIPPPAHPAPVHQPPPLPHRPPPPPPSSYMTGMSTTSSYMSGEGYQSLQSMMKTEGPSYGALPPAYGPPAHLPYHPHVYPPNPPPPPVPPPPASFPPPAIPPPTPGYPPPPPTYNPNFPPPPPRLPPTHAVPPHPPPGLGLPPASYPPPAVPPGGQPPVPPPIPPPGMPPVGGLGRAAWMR

Cytochrome P450 2C9 = Cytochrome P450 2C9 (Homo sapiens, UniProt P11712); assay: Time-dependent inhibition of human CYP2C9 at 2 uM using fluorogenic substrate by fluorometric method; assay type: ADME
Chain of Cytochrome P450 2C9 (P11712 whole entry): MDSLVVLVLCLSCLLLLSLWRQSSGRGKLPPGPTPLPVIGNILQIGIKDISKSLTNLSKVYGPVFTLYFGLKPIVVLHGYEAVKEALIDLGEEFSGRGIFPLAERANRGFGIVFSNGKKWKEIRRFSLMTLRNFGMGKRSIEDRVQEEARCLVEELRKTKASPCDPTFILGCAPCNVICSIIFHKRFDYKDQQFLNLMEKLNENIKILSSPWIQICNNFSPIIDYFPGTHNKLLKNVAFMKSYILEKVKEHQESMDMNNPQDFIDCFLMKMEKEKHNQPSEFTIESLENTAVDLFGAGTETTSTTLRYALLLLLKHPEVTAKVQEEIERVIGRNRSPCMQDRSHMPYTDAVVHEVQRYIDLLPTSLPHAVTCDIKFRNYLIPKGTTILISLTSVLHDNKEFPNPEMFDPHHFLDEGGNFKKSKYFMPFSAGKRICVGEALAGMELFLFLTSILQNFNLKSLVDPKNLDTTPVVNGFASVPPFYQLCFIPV

[9] = Apparent permeability across basolateral to apical side in human Caco2 cells after 90 mins by LC-MS/MS analysis; assay type: ADME, cell-based; conditions: Caco-2
[10] = n-octanol-PBS distribution co-efficient, log D of compound at pH 7.4 by shake flask method; assay type: physicochemical
[11] = n-octanol-water partition co-efficient, log P of compound by shake flask method; assay type: physicochemical
serum albumin = serum albumin (Homo sapiens, UniProt P02768); assay: Binding affinity to human serum albumin; assay type: ADME; conditions: read-out: PB (converted)
Chain of serum albumin (P02768 whole entry): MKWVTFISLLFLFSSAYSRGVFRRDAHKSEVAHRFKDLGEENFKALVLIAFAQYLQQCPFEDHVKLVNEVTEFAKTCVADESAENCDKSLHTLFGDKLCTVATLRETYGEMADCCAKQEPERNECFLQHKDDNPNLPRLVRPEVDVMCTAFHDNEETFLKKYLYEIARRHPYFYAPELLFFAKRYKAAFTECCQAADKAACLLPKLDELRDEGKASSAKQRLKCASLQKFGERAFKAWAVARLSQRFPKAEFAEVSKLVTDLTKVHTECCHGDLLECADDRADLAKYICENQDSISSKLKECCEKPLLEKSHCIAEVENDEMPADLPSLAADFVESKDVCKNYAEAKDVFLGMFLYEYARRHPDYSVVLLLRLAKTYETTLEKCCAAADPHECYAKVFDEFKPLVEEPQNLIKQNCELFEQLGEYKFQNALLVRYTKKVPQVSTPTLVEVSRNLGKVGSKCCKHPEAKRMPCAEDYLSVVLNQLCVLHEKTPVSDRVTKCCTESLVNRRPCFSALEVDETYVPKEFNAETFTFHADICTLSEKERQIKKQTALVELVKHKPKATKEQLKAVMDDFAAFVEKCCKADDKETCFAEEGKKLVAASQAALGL

PBL = assay: Genotoxicity in human PBL at 0.125 to 2 ug/ml in presence of cytokinesis blocking agent cytochalasin B and absence of liver S9 fraction by micronucleus test; assay type: toxicity, cell-based
[12] = target: CDK4/Cyclin D3 (Homo sapiens) (UniProt P11802+P30281); assay: Inhibition of full length wild type human CDK4/cyclin D3 expressed in mammalian expression system at 0.5 uM by KINOMEscan method relative to control; how it was run: as §2
Cytochrome P450 3A4 = Cytochrome P450 3A4 (Homo sapiens, UniProt P08684); assay: Inhibition of human CYP3A4 using fluorogenic substrate preincubated with co-factor for 10 mins followed by enzyme-substrate addition by fluorometric method; assay type: ADME
Chain of Cytochrome P450 3A4 (P08684 whole entry): as the sequence (P08684 whole entry) above
How it was run: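 Cofactor plus test item or vehicle, in triplicate, preincubated 10 min at 37 °C; prewarmed enzyme–substrate mix added and incubated at 37 °C with shaking. Quench: acetonitrile (CYP2C19, CYP3A4) or 0.25 M Tris in 60% methanol (CYP2C9, CYP2D6). Metabolite fluorescence read; % inhibition computed against enzyme controls and enzyme-free blanks.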

[13] = AUC (0 to infinity) in BALB/c mouse at 10 mg/kg, po by LC-MS/MS analysis; assay type: ADME, organism-based; parameters: dose 10 mg/kg, time infinity, route oral; conditions: in vivo
[14] = Metabolic stability in mouse plasma assessed as parent compound remaining after 8 hrs by HPLC method; assay type: ADME, cell-free; conditions: read-out: Stability
MOLT-4 = assay: Antitumor activity against human MOLT4 cells xenografted in CD1 nude mouse assessed as tumor growth inhibition at 50 mg/kg, po qd administered on day 10 to 25 post tumor inoculation relative to control; assay type: functional; conditions: MOLT-4, po, 240 h, read-out: TGI
[15] = Cmax in Sprague-Dawley rat at 10 mg/kg, po by LC-MS/MS analysis; assay type: ADME, organism-based; parameters: dose 10 mg/kg, route oral; conditions: in vivo
[16] = Ratio of Cmax in Sprague-Dawley rat at 30 mg/kg, po to GI50 for human HL60 cells
OVCAR-4 = assay: Growth inhibition of human OVCAR4 cells after 48 hrs by MTT assay; assay type: functional; conditions: OVCAR-4, 48 h; how it was run: as §3
[17] = Chemical stability of compound in hydrochloric acid buffer at pH 1.2 assessed as parent compound remaining at 120 ug/ml after 24 hrs by HPLC method; assay type: physicochemical; conditions: read-out: Stability
[18] = Ratio of Cmax in BALB/c mouse at 30 mg/kg, po to GI50 for human MIAPaCa2 cells
DU-145 = assay: Growth inhibition of human DU145 cells after 48 hrs by MTT assay; assay type: functional; conditions: DU-145, 48 h; how it was run: as §3
[19] = Pancreas to plasma partition coefficient, Kp of the compound in Sprague-Dawley rat at 30 mg/kg, po measured at 1 hr; assay type: ADME, organism-based; conditions: pancreas and plasma
[20] = Half life in monkey liver microsomes at 100 uM after 30 mins by LC-MS/MS analysis; assay type: ADME, Macaca mulatta, microsome; conditions: rhesus monkey; how it was run: as §1
Salmonella typhimurium [21] = assay: Mutagenicity in Salmonella typhimurium TA102 at 50 ug/plate in presence of liver S9 fraction by Ames test; assay type: toxicity; conditions: salmonella enterica subsp. enterica serovar typhimurium
[22] = Chemical stability of compound in phosphate buffer at pH 4 assessed as parent compound remaining at 120 ug/ml after 24 hrs by HPLC method; assay type: physicochemical; conditions: read-out: Stability
Cytochrome P450 2D6 = Cytochrome P450 2D6 (Homo sapiens, UniProt P10635); assay: Time-dependent inhibition of human CYP2D6 at 2 uM using fluorogenic substrate by fluorometric method; assay type: ADME
Chain of Cytochrome P450 2D6 (P10635 whole entry): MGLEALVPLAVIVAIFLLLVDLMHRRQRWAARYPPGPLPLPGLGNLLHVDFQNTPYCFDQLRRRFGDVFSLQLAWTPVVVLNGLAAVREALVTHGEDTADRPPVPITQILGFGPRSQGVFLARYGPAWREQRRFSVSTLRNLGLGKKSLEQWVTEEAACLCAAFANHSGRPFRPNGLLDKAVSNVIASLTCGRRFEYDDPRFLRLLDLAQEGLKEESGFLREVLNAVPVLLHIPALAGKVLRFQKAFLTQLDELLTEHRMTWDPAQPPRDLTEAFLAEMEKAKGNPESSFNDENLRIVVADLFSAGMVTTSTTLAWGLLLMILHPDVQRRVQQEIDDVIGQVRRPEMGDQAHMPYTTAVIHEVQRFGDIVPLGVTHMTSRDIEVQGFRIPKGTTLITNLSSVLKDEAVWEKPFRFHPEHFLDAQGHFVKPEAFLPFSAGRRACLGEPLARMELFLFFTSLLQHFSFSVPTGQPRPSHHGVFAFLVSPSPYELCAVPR

CN1CC[C@H](c2c(O)cc(O)c3c(=O)cc(/C=C/c4c(Cl)cccc4Cl)oc23)[C@H](O)C1
Activity (Mus musculus): Non-Toxic | half-life [1]: 31 min | Activity (Salmonella typhimurium [2]): Non-Toxic | AUC [3]: 0.643 µM·h | inhibition [4]: > 98% | pKa [5]: 5.4 | IC50 (CDK6/cyclin D3): 0.199 µM | half-life [6]: 86 min | GI50 (COLO 205): 7 µM | Drug uptake (Kidney): Active | CLint [7]: 25 µL/min/mg | CLint (Liver): 16 µL/min/mg | half-life [8]: 280 min | inhibition at 5 min, 2 µM (CYP3A4): 30% | IC50 (CDK9/Cyclin K): 0.412 µM | TDI (Cytochrome P450 2C9): Not Active | Papp B→A at 1.5 h [9]: 3.9 ×10⁻⁶ cm/s | logD [10]: 1.65 | logP [11]: 3.09 | fraction unbound (serum albumin): 0.033 | Activity (PBL): Non-Toxic | inhibition [12]: > 98% | IC50 (Cytochrome P450 3A4): > 20 µM | AUC(0-inf) [13]: 4.4 µM·h | remaining at 8 h [14]: 94% | inhibition in vivo at 50 mg/kg (MOLT-4): 40 to 52% | Cmax [15]: 900 nM | Ratio [16]: 4 | GI50 (OVCAR-4): 9 µM | remaining at 24 h, 120 ug/ml [17]: 100% | Ratio [18]: 4 | GI50 (DU-145): 5 µM | Kp at 1 h [19]: 4.1 | half-life at 100 µM [20]: 25 min | Activity (Salmonella typhimurium [21]): Non-Toxic | remaining at 24 h, 120 ug/ml [22]: 100% | TDI (Cytochrome P450 2D6): Not Active
